How the values were obtained:
[1] = molecular target: Delta-type opioid receptor (Homo sapiens, UniProt P41143); experiment: Displacement of [3H]Naltrindole form human delta opioid receptor expressed in CHO cells; format: cell-based
Summary of the method: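 Membranes from CHO cells stably expressing the human receptor incubated with 12 concentrations of compound and 0.2 nM [3H]naltrindole in 50 mM Tris–HCl, pH 7.5, with 10 mM MgCl2 and 0.5 mM PMSF, for 3 h at 25 °C. Filters were soaked in 0.1% PEI before filtration and scintillation counting. IC50 came from log-probit fit, and Ki = IC50/(1 + [radioligand]/Kd).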

[2] = molecular target: T1, Kappa-type opioid receptor (Homo sapiens, UniProt P41145); experiment: Displacement of [3H]U69593 form human kappa opioid receptor expressed in CHO cells; format: cell-based
T1 sequence (P41145 whole entry): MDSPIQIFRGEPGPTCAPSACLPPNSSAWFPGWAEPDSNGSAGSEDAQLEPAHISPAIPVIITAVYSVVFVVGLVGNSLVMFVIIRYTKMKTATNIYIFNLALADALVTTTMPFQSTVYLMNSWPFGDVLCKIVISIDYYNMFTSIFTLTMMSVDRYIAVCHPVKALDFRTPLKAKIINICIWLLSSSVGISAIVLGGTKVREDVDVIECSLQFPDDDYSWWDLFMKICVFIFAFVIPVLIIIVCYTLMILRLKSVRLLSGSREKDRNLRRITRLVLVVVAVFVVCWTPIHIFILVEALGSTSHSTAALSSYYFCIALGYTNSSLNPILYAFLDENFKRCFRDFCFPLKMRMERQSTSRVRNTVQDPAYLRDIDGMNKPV

Mu-type opioid receptor [3] = molecular target: T2, Mu-type opioid receptor (Homo sapiens, UniProt P35372); experiment: Displacement of [3H]DAMGO form human mu opioid receptor expressed in CHO cells; format: cell-based
T2 sequence (P35372 whole entry): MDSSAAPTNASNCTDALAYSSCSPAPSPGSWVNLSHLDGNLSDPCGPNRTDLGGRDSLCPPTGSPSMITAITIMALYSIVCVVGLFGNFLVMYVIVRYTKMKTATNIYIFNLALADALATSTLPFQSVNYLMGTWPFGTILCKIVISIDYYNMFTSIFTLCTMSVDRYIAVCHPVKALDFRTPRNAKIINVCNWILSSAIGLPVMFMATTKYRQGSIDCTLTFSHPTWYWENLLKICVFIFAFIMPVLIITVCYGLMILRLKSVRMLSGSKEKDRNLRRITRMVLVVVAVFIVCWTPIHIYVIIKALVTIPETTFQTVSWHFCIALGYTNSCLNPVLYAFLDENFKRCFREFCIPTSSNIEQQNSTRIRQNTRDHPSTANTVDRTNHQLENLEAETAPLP

CHO [4] = experiment: Ratio of Ki for human mu opioid receptor to Ki for human kappa opioid receptor expressed in CHO cells; format: cell-based
CHO [5] = experiment: Ratio of Ki for human delta opioid receptor to Ki for human kappa opioid receptor expressed in CHO cells; format: cell-based
Mu-type opioid receptor [6] = molecular target: Mu-type opioid receptor (Cavia porcellus, UniProt P97266); experiment: Displacement of [3H]DAMGO form mu opioid receptor in guinea pig brain
Chain of Mu-type opioid receptor (Cavia porcellus, UniProt P97266) (P97266 whole entry): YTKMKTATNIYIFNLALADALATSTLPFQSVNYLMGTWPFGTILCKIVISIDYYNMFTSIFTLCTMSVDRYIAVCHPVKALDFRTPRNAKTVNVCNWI

[7] = Displacement of [3H]Naltrindole form delta opioid receptor in guinea pig brain; set-up: species or system Cavia porcellus
Summary of the method: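 Guinea pig brain membrane protein incubated with 12 concentrations of compound and 0.2 nM [3H]naltrindole in 50 mM Tris–HCl, pH 7.5, with 10 mM MgCl2 and 0.5 mM PMSF, for 3 h at 25 °C. Samples filtered onto polyethyleneimine-soaked glass fiber filters, washed, and counted by scintillation. IC50 came from log-probit fit, and Ki = IC50/(1 + [radioligand]/Kd).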

Cavia porcellus = organism: Cavia porcellus; experiment: Ratio of Ki for delta opioid receptor to Ki for kappa opioid receptor in guinea pig brain
[8] = molecular target: Kappa-type opioid receptor (Cavia porcellus, UniProt P41144); experiment: Displacement of [3H]U69593 form kappa opioid receptor in guinea pig brain
Chain of Kappa-type opioid receptor (Cavia porcellus, UniProt P41144) (P41144 whole entry): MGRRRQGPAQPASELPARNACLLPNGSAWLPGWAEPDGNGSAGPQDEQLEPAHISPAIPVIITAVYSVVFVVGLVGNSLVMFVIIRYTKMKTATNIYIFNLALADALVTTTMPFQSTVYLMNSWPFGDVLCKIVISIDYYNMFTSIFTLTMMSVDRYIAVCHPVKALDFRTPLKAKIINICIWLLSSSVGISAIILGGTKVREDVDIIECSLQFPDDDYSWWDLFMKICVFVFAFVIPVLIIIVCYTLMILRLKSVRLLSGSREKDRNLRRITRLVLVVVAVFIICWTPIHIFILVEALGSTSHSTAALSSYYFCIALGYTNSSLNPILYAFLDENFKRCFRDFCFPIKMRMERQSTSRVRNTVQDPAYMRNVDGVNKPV

[9] = molecular target: T1, Kappa-type opioid receptor; experiment: Activity at human cloned kappa opioid receptor expressed in CHO cells by [35S]GTPgammaS binding assay; format: functional, cell-based
Mu-type opioid receptor [10] = molecular target: T2, Mu-type opioid receptor; experiment: Activity at human cloned mu opioid receptor expressed in CHO cells by [35S]GTPgammaS binding assay; format: functional, cell-based
Mu-type opioid receptor [11] = molecular target: T2, Mu-type opioid receptor; experiment: Activity at human cloned mu opioid receptor expressed in CHO cells assessed as inhibition of DAMGO-induced [35S]GTPgammaS binding; format: functional, cell-based
[12] = molecular target: T1, Kappa-type opioid receptor; experiment: Activity at human cloned kappa opioid receptor expressed in CHO cells assessed as inhibition of U50488-induced [35S]GTPgammaS binding; format: functional, cell-based

Chain of Delta-type opioid receptor (P41143 whole entry): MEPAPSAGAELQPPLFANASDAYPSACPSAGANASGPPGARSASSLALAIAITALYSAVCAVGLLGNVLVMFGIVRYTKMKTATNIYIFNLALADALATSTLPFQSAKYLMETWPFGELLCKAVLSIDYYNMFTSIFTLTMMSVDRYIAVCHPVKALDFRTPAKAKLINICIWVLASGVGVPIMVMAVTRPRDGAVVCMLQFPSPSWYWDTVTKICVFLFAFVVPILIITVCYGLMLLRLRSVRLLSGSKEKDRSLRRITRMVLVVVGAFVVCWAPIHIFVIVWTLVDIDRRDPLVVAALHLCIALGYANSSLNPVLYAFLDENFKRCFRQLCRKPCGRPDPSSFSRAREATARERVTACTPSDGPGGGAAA

Structure (SMILES)	Ki [1] [nM]	Ki [2] [nM]	Ki (Mu-type opioid receptor [3]) [nM]	Ratio Ki (CHO [4])	Ratio Ki (CHO [5])	Ki [7] [nM]	EC50 [9] [nM]	also measured
CC(C)=CCN1CC[C@@]2(C)c3cc(O)ccc3C[C@@H]1[C@@H]2C (relative stereo)	180	3						
C=CCN1CC[C@]23c4c5ccc(O)c4O[C@H]2[C@@H](O)C=C[C@H]3[C@H]1C5 [NALORPHINE]	120	0.38	0.19	0.5	320			
CN(C)C[C@H]1CCCC[C@]1(O)c1cccc(O)c1 (relative stereo) [O-DESMETHYL TRAMADOL]	2900	450						
CCC12CCN(CC3CC3)C(C(=O)c3ccc(C(N)=O)cc31)C2C (stereo not drawn)						9.8		Ki (Mu-type opioid receptor [6]): 1.2 nM; Ratio Ki (Cavia porcellus): 14
CN(C)C[C@H]1CCCC[C@]1(O)c1cccc(C(N)=O)c1 (relative stereo)	2400	350	9.5	0.03	7			
C[C@@H]1[C@@H]2Cc3ccc(C(N)=O)cc3[C@@]1(C)CCN2C[C@@H]1CCCO1						2	30	Ki (Mu-type opioid receptor [6]): 0.052 nM; Ki [8]: 0.089 nM
CC1C2Cc3ccc(C(N)=O)cc3C1(C)CCN2C (stereo not drawn)	320	19	1.6	0.08	17			EC50 (Mu-type opioid receptor [10]): 24 nM; IC50 (Mu-type opioid receptor [11]): 25 nM
CC1C2C(=O)c3ccc(C(N)=O)cc3C1(C)CCN2CC1CC1 (stereo not drawn)						20	9.6	Ki (Mu-type opioid receptor [6]): 1.4 nM
CC1C2Cc3ccc(C(N)=O)cc3C1(C)CCN2CCc1ccccc1 (stereo not drawn)	1.2	0.55	0.015	0.03	2		4.4	EC50 (Mu-type opioid receptor [10]): 5.3 nM; IC50 [12]: 640 nM
CCC12CCN(CC3CC3)C(C(=O)c3ccc(O)cc31)C2C (stereo not drawn)						3.4		Ki (Mu-type opioid receptor [6]): 0.78 nM
NC(=O)c1ccc2c(c1)[C@@]13CCCC[C@@]1(O)[C@@H](C2)N(CC1CCC1)CC3	14	0.39	0.15	0.38	40		3.8	IC50 (Mu-type opioid receptor [11]): 30 nM
C=CCN1CC[C@]23c4c5ccc(C(N)=O)c4O[C@@H]2[C@@H](O)C=C[C@H]3[C@H]1C5	> 10000	100	18	0.2				
CC1C2Cc3ccc(C(N)=O)cc3C1(C)CCN2CC1CC1 (stereo not drawn)	5.2							
CC1C2Cc3ccc(O)cc3[C@@]1(C)CCN2C[C@@H]1CCCO1 (single isomer, unassigned)						3.6	1	Ki (Mu-type opioid receptor [6]): 0.19 nM; Ki [8]: 0.09 nM; Ratio Ki (Cavia porcellus): 40; EC50 (Mu-type opioid receptor [10]): 2.7 nM; IC50 (Mu-type opioid receptor [11]): 17 nM
C=C1CC[C@@]2(O)[C@H]3Cc4ccc(C(N)=O)c5c4[C@@]2(CCN3CC2CC2)[C@H]1O5	67	2.1	2.6	1	32			
CC(C)=CCN1CC[C@@]2(C)c3cc(C(N)=O)ccc3C[C@@H]1[C@@H]2C (relative stereo)	220	5.6						
C[C@H]1C2Cc3ccc(O)cc3[C@@]1(C)CCN2CCc1ccccc1	5	2	0.2	0.1	2.5		8.1	EC50 (Mu-type opioid receptor [10]): 27 nM
NC(=O)c1ccc2c3c1O[C@H]1[C@H](O)CC[C@@]4(O)[C@@H](C2)N(CC2CC2)CC[C@]314	> 10000	30	2.5	0.08				
NC(=O)c1ccc2c3c1O[C@H]1C4NC5C(C[C@@]6(O)[C@H]7Cc8ccc(C(N)=O)c9c8[C@@]6(CCN7CC6CC6)[C@H]5O9)C4C[C@@]4(O)[C@@H](C2)N(CC2CC2)CC[C@]314 (stereo partly drawn)	1000	21	400	19	50			
CN1CC[C@]23c4c5ccc(C(N)=O)c4O[C@H]2[C@@H](O)C=C[C@H]3[C@H]1C5						1900		Ki (Mu-type opioid receptor [6]): 34 nM; Ki [8]: 2000 nM; Ratio Ki (Cavia porcellus): 1
COc1cccc(C2(O)CCCCC2CN(C)C)c1 (stereo not drawn) [TRAMADOL]	9.4	14						
C[C@H]1[C@H]2C(=O)c3ccc(O)cc3[C@]1(C)CCN2CC1CC1 [KETAZOCINE]						20	3.3	Ki [8]: 1 nM; EC50 (Mu-type opioid receptor [10]): 21 nM; IC50 (Mu-type opioid receptor [11]): 130 nM
C[C@H]1[C@@H]2Cc3ccc(O)cc3[C@]1(C)CCN2C [METAZOCINE]	140	9.9	3.8	0.4	14		120	EC50 (Mu-type opioid receptor [10]): 40 nM
NC(=O)c1ccc2c3c1O[C@H]1[C@@H](O)CC[C@@]4(O)[C@@H](C2)N(CC2CC2)CC[C@]314	> 10000	100	7.1	0.07				
NC(=O)c1ccc2c3c1O[C@H]1C(=O)CC[C@@]4(O)[C@@H](C2)N(CC2CC2)CC[C@]314		0.36		0.065	50			
Oc1ccc2c(c1)[C@@]13CCCC[C@@]1(O)[C@@H](C2)N(CC1CCC1)CC3 [BUTORPHANOL]							2.9	
C[C@@H]1[C@@H]2Cc3ccc(C(N)=O)cc3[C@@]1(C)CCN2C[C@H]1CCCO1						34	170	Ki (Mu-type opioid receptor [6]): 2.9 nM; Ki [8]: 2.8 nM
C[C@@H]1[C@@H]2Cc3ccc(O)cc3[C@@]1(C)CCN2C[C@H]1CCCO1						67	41	Ki (Mu-type opioid receptor [6]): 4 nM; Ki [8]: 1.5 nM; Ratio Ki (Cavia porcellus): 45

Source: ChEMBL document CHEMBL1139291, “Syntheses and opioid receptor binding properties of carboxamido-substituted opioids” (Bioorg Med Chem Lett, 2009)
